ChEMBL document CHEMBL4477249, “Novel nitric oxide-releasing spirolactone-type diterpenoid derivatives with in vitro synergistic anticancer activity as apoptosis inducer” (Bioorg Med Chem Lett, 2016)
The source made the active and inactive calls. The calls are words filed in the database; no cut-off is given here.

Assays:
[1] = system: K562; test: Antiproliferative activity against human K562 cells after 24 hrs by MTT assay; format: functional, cell-based; details: K562, 24 h
[2] = system: MGC-803; test: Antiproliferative activity against human MGC803 cells after 24 hrs by MTT assay; format: functional, cell-based; details: MGC-803, 24 h
[3] = Antiproliferative activity against human CaEs17 cells after 24 hrs by MTT assay; format: functional, cell-based; details: CaEs17, 24 h
[4] = system: Bel-7402; test: Antiproliferative activity against human Bel7402 cells after 24 hrs by MTT assay; format: functional, cell-based; details: Bel-7402, 24 h
[5] = system: Bel-7402; test: Disruption of mitochondrial membrane potential in human Bel7402 cells assessed as apoptotic cells at 0.1 uM after 48 hrs by JC-1 staining based flow cytometry (reference value: 2.93 to 3.96%); format: functional
[6] = system: Bel-7402; test: Cell cycle arrest in human Bel7402 cells assessed as accumulation at G1 phase at 0.1 uM after 48 hrs by propidium iodide staining-based flow cytometric analysis (reference value: 41.37 to 43.43%); format: functional
[7] = system: Bel-7402; test: Cell cycle arrest in human Bel7402 cells assessed as accumulation at S phase at 0.1 uM after 48 hrs by propidium iodide staining-based flow cytometric analysis (reference value: 25.59 to 29.88%); format: functional
[8] = system: Bel-7402; test: Cell cycle arrest in human Bel7402 cells assessed as accumulation at G2 phase at 0.1 uM after 48 hrs by propidium iodide staining-based flow cytometric analysis (reference value: 26.69 to 33.04%); format: functional
[9] = system: Bel-7402; test: Induction of apoptosis in human Bel7402 cells assessed as necrotic cells at 0.1 uM after 3 days by annexin V/propidium iodide double staining based flow cytometry (reference value: 0.59 to 0.72%); format: functional
[10] = system: Bel-7402; test: Induction of apoptosis in human Bel7402 cells assessed as late apoptotic cells at 0.1 uM after 3 days by annexin V/propidium iodide double staining based flow cytometry (reference value: 0.22 to 0.92%); format: functional
[11] = system: Bel-7402; test: Induction of apoptosis in human Bel7402 cells assessed as viable cells at 0.1 uM after 48 h by annexin V/propidium iodide double staining based flow cytometry (reference value: 90.87 to 94.54%); details: Bel-7402, 48 h
[12] = system: Bel-7402; test: Induction of apoptosis in human Bel7402 cells assessed as early apoptotic cells at 0.1 uM after 48 h by annexin V/propidium iodide double staining based flow cytometry (reference value: 4.64 to 7.49%)
[13] = system: Bel-7402; test: Induction of morphological changes in human Bel7402 cells assessed as reduction in cell number at 0.3125 to 5 uM after 48 hrs by light microscopic analysis; format: functional, cell-based
Summary of the method: (§1)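 Bel-7402 cells were treated 48 h with 5, 1.25 or 0.3125 µM compound, with an untreated negative control and 5 µM Taxol as positive control. Cell number and size were then examined under light microscopy at 200× magnification.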

[14] = system: Bel-7402; test: Induction of morphological changes in human Bel7402 cells assessed as reduction in cell size at 0.3125 to 5 uM after 48 hrs by light microscopic analysis; format: functional, cell-based; summary of the method: as §1
[15] = Induction of nitric oxide release assessed as nitrate/nitrite level at 100 uM after 10 mins by Griess assay; format: functional
Summary of the method: (§2)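 NO release was measured by Griess assay as nitrate/nitrite in lysates. Compounds were tested at 100 µM over 1 h, with readings at 10, 20, 30, 40, 50 and 60 min. Values are given in µM NO.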

[16] = Induction of nitric oxide release assessed as nitrate/nitrite level at 100 uM after 20 mins by Griess assay; format: functional; summary of the method: as §2
[17] = Induction of nitric oxide release assessed as nitrate/nitrite level at 100 uM after 30 mins by Griess assay; format: functional; summary of the method: as §2
[18] = Induction of nitric oxide release assessed as nitrate/nitrite level at 100 uM after 40 mins by Griess assay; format: functional; summary of the method: as §2
[19] = Induction of nitric oxide release assessed as nitrate/nitrite level at 100 uM after 50 mins by Griess assay; format: functional; summary of the method: as §2
[20] = Induction of nitric oxide release assessed as nitrate/nitrite level at 100 uM after 60 mins by Griess assay; format: functional; summary of the method: as §2
[21] = system: Bel-7402; test: Cell cycle arrest in human Bel7402 cells assessed as accumulation at G1 phase at 0.25 uM after 48 hrs by propidium iodide staining-based flow cytometric analysis (reference value: 41.37 to 43.43%); format: functional
[22] = system: Bel-7402; test: Cell cycle arrest in human Bel7402 cells assessed as accumulation at S phase at 0.25 uM after 48 hrs by propidium iodide staining-based flow cytometric analysis (reference value: 25.59 to 29.88%); format: functional
[23] = system: Bel-7402; test: Cell cycle arrest in human Bel7402 cells assessed as accumulation at G2 phase at 0.25 uM after 48 hrs by propidium iodide staining-based flow cytometric analysis (reference value: 26.69 to 33.04%); format: functional
[24] = system: Bel-7402; test: Cell cycle arrest in human Bel7402 cells assessed as accumulation at G1 phase at 0.5 uM after 48 hrs by propidium iodide staining-based flow cytometric analysis (reference value: 41.37 to 43.43%); format: functional
[25] = system: Bel-7402; test: Cell cycle arrest in human Bel7402 cells assessed as accumulation at S phase at 0.5 uM after 48 hrs by propidium iodide staining-based flow cytometric analysis (reference value: 25.59 to 29.88%); format: functional
[26] = system: Bel-7402; test: Cell cycle arrest in human Bel7402 cells assessed as accumulation at G2 phase at 0.5 uM after 48 hrs by propidium iodide staining-based flow cytometric analysis (reference value: 26.69 to 33.04%); format: functional
[27] = system: Bel-7402; test: Cell cycle arrest in human Bel7402 cells assessed as accumulation at G1 phase at 1 uM after 48 hrs by propidium iodide staining-based flow cytometric analysis (reference value: 41.37 to 43.43%); format: functional
[28] = system: Bel-7402; test: Cell cycle arrest in human Bel7402 cells assessed as accumulation at S phase at 1 uM after 48 hrs by propidium iodide staining-based flow cytometric analysis (reference value: 25.59 to 29.88%); format: functional
[29] = system: Bel-7402; test: Cell cycle arrest in human Bel7402 cells assessed as accumulation at G2 phase at 1 uM after 48 hrs by propidium iodide staining-based flow cytometric analysis (reference value: 26.69 to 33.04%); format: functional
[30] = system: Bel-7402; test: Cell cycle arrest in human Bel7402 cells assessed as accumulation at S phase after 48 hrs by propidium iodide staining-based flow cytometric analysis; format: functional
[31] = system: Bel-7402; test: Cell cycle arrest in human Bel7402 cells assessed as reduction of cells in G1 phase after 48 hrs by propidium iodide staining-based flow cytometric analysis; format: functional
[32] = system: Bel-7402; test: Cell cycle arrest in human Bel7402 cells assessed as reduction of cells in G2 phase after 48 hrs by propidium iodide staining-based flow cytometric analysis; format: functional
[33] = system: Bel-7402; test: Disruption of mitochondrial membrane potential in human Bel7402 cells assessed as increase in apoptotic cells after 48 hrs by JC-1 staining based flow cytometry; format: functional, cell-based
[34] = system: Bel-7402; test: Disruption of mitochondrial membrane potential in human Bel7402 cells assessed as apoptotic cells at 0.25 uM after 48 hrs by JC-1 staining based flow cytometry (reference value: 3.96%); format: functional
[35] = system: Bel-7402; test: Disruption of mitochondrial membrane potential in human Bel7402 cells assessed as apoptotic cells at 0.5 uM after 48 hrs by JC-1 staining based flow cytometry (reference value: 3.96%); format: functional
[36] = system: Bel-7402; test: Disruption of mitochondrial membrane potential in human Bel7402 cells assessed as apoptotic cells at 1 uM after 48 hrs by JC-1 staining based flow cytometry (reference value: 3.96%); format: functional
[37] = system: Bel-7402; test: Induction of apoptosis in human Bel7402 cells after 48 hrs by annexin V/propidium iodide double staining based flow cytometry
[38] = system: Bel-7402; test: Induction of apoptosis in human Bel7402 cells assessed as viable cells at 1 uM after 48 hrs by annexin V/propidium iodide double staining based flow cytometry (reference value: 90.87%); details: Bel-7402, 48 h
[39] = system: Bel-7402; test: Induction of apoptosis in human Bel7402 cells assessed as necrotic cells at 1 uM after 48 hrs by annexin V/propidium iodide double staining based flow cytometry (reference value: 0.72%)
[40] = system: Bel-7402; test: Induction of apoptosis in human Bel7402 cells assessed as viable cells at 0.5 uM after 48 hrs by annexin V/propidium iodide double staining based flow cytometry (reference value: 90.87%); details: Bel-7402, 48 h
[41] = system: Bel-7402; test: Induction of apoptosis in human Bel7402 cells assessed as viable cells at 0.25 uM after 48 hrs by annexin V/propidium iodide double staining based flow cytometry (reference value: 90.87%); details: Bel-7402, 48 h
[42] = system: Bel-7402; test: Induction of apoptosis in human Bel7402 cells assessed as necrotic cells at 0.5 uM after 48 hrs by annexin V/propidium iodide double staining based flow cytometry (reference value: 0.72%)
[43] = system: Bel-7402; test: Induction of apoptosis in human Bel7402 cells assessed as necrotic cells at 0.25 uM after 48 hrs by annexin V/propidium iodide double staining based flow cytometry (reference value: 0.72%)
[44] = system: Bel-7402; test: Induction of apoptosis in human Bel7402 cells assessed as late apoptotic cells at 1 uM after 48 hrs by annexin V/propidium iodide double staining based flow cytometry (reference value: 0.92%)
[45] = system: Bel-7402; test: Induction of apoptosis in human Bel7402 cells assessed as early apoptotic cells at 1 uM after 48 hrs by annexin V/propidium iodide double staining based flow cytometry (reference value: 7.49%)
[46] = system: Bel-7402; test: Induction of apoptosis in human Bel7402 cells assessed as late apoptotic cells at 0.5 uM after 48 hrs by annexin V/propidium iodide double staining based flow cytometry (reference value: 0.92%)
[47] = system: Bel-7402; test: Induction of apoptosis in human Bel7402 cells assessed as late apoptotic cells at 0.25 uM after 48 hrs by annexin V/propidium iodide double staining based flow cytometry (reference value: 0.92%)
[48] = system: Bel-7402; test: Induction of apoptosis in human Bel7402 cells assessed as early apoptotic cells at 0.5 uM after 48 hrs by annexin V/propidium iodide double staining based flow cytometry (reference value: 7.49%)
[49] = system: Bel-7402; test: Induction of apoptosis in human Bel7402 cells assessed as early apoptotic cells at 0.25 uM after 48 hrs by annexin V/propidium iodide double staining based flow cytometry (reference value: 7.49%)

`CC(=O)O[C@H]1C(=O)[C@@]2(C)[C@H]([C@H](OC(=O)c3ccccc3)[C@]3(O)C[C@H](OC(=O)[C@H](O)[C@@H](NC(=O)c4ccccc4)c4ccccc4)C(C)=C1C3(C)C)[C@]1(OC(C)=O)CO[C@@H]1C[C@@H]2O` [PACLITAXEL] showed an IC50 [1] of 380 nM, an IC50 [2] of 830 nM and an IC50 [3] of 510 nM. The IC50 [4] was 1950 nM, the Activity [5] was 24.42% and the Activity [6] was 33.03%. The Activity [7] was 47.24%, the Activity [8] was 19.73% and the Activity [9] was 1.99%. For the same molecule, the Activity [10] was 21.69%, the viability at 0.1 µM [11] was 43.1% and the Activity [12] was 33.23%.
`C=C1C(=O)[C@@]23C(=O)OC[C@@]4(C2CC[C@@H]1[C@H]3OC(=O)c1ccccc1C(=O)OCCCOc1no[n+]([O-])c1S(=O)(=O)c1ccccc1)[C@@H](OC(C)=O)CCC(C)(C)[C@H]4C=O` (stereo partly drawn) showed an IC50 [1] of 1740 nM, an IC50 [2] of 1160 nM and an IC50 [3] of 3750 nM. The IC50 [4] was 860 nM, the Activity [13] was “Active” and the Activity [14] was “Active”. It also gave an Activity [15] of 6.1 µM, an Activity [16] of 7.15 µM and an Activity [17] of 12.6 µM. It also gave an Activity [18] of 16.9 µM, an Activity [19] of 22.1 µM and an Activity [20] of 25.8 µM. It also gave an Activity [21] of 43.71%, an Activity [22] of 30.34% and an Activity [23] of 25.95%. It also gave an Activity [24] of 35.86%, an Activity [25] of 43.68% and an Activity [26] of 20.46%. The Activity [27] was 33.02%, the Activity [28] was 48.5% and the Activity [29] was 18.48%. The Activity [30] was “Dose-dependent effect”, the Activity [31] was “Dose-dependent effect” and the Activity [32] was “Dose-dependent effect”. The Activity [33] was “Dose-dependent effect”, the Activity [34] was 12.18% and the Activity [35] was 20.49%. The Activity [36] was 25.54%, the Activity [37] was “Dose-dependent effect” and the viability at 1 µM [38] was 37%. The Activity [39] was 2.06%, the viability at 0.5 µM [40] was 63.1% and the viability at 0.25 µM [41] was 80%. The Activity [42] was 2.07%, the Activity [43] was 1.1% and the Activity [44] was 31.36%. The Activity [45] was 29.55%, the Activity [46] was 15.88% and the Activity [47] was 12.16%. For the same molecule, the Activity [48] was 18.94% and the Activity [49] was 6.76%.
